This note sets out measurements from ChEMBL document CHEMBL1137758, “Biphenyl C-cyclopropylalkylamides: New scaffolds for targeting estrogen receptor beta” (Bioorg Med Chem Lett, 2009).

Each structure is given as a SMILES string. Active and inactive are the calls of the source. The rule behind the calls is not given here.

The test system of experiment [1] is MDA-MB-231. The experiment can be described thus: Cytotoxicity against estrogen receptor deficient human MDA-MB-231 cells at 25 uM after 72 hrs by MTS assay. The format is functional, cell-based. The method, boiled down: (§1)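 Cells were plated at 1×10^3 cells/well in phenol red-free RPMI-1640 with 10% FBS and left to adhere 72 h. Agents were given over 3.2 nM to 50 µM for 72 h. Cell density was read by MTS dye reduction, A490 with A630 background subtracted.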
A general note: Tetrazolium assays rely on reduction of a dye to a coloured formazan, in cell work by metabolically active cells.

Experiment [2] concerns MCF7. Kind of experiment: cells. As to conditions: Homo sapiens, MCF7, 144 h.
The test system of experiment [3] is MDA-MB-231. Kind of experiment: Growth inhibition of estrogen receptor deficient human MDA-MB-231 cells at 3.2 nM to 50 uM after 72 hrs by MTS assay. Type of experiment: functional, cell-based. The method, boiled down: as §1
Experiment [4] has as its system MCF7. Kind of experiment: Cytotoxicity against estradiol-stimulated human MCF7 cells expressing ERalpha at 25 uM after 6 days by MTS assay. The format is functional, cell-based. The method, boiled down:
(§2)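 MCF-7 cells (an earlier passage expressing ERα and ERβ, or the later-passage ATCC variant expressing only ERα) were seeded at 4×10^3 cells/well in phenol red-free RPMI-1640 with 10% charcoal-dextran stripped FBS and left to adhere overnight. […] MTS/PMS read-out was A490 minus A630 after 2 h. Day-0 cells were set to 0% growth and E2-stimulated day-6 growth to 100%.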

Experiment [5] concerns MCF7. Kind of experiment: cells. As to conditions: Homo sapiens, MCF7, 144 h. This is another data set of the same source.
Experiment [6] deals with MCF7. The experiment can be described thus: Cytotoxicity against estradiol-stimulated human MCF7 cells expressing ERalpha and ERbeta at 25 uM after 6 days by MTS assay. The format is functional, cell-based. The method, boiled down:
as §2

The target in experiment [7] is T1, Estrogen receptor beta (Homo sapiens, UniProt Q92731). Kind of experiment: Displacement of fluorescein-labeled estradiol from human recombinant ERbeta by fluorescence polarization assay. The procedure, abridged: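 ER (15 nM) was incubated with Fluormone ES2 (1 nM) and serially diluted compound in DMSO (1% v/v) in duplicate. Polarization was read after 2 h (ex 485/em 530 nm). […] Values are means of three experiments.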
T1 sequence (Q92731 whole entry): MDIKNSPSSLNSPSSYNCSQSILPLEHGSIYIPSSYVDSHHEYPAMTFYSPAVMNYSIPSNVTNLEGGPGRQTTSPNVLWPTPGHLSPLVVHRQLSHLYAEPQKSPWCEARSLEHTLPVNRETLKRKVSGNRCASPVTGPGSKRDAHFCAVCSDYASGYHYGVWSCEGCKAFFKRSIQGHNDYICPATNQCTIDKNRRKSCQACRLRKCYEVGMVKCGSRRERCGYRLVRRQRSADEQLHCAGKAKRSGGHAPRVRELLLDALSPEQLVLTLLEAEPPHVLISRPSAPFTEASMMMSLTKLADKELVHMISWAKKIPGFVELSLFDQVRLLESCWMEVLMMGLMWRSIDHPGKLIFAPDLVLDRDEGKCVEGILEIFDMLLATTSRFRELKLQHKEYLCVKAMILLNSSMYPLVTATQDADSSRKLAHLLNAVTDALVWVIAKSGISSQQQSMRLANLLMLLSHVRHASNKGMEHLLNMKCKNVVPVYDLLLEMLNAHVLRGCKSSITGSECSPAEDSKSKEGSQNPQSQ

The next experiment has as its target T2, Estrogen receptor (Homo sapiens, UniProt P03372).
T2 sequence (P03372 whole entry): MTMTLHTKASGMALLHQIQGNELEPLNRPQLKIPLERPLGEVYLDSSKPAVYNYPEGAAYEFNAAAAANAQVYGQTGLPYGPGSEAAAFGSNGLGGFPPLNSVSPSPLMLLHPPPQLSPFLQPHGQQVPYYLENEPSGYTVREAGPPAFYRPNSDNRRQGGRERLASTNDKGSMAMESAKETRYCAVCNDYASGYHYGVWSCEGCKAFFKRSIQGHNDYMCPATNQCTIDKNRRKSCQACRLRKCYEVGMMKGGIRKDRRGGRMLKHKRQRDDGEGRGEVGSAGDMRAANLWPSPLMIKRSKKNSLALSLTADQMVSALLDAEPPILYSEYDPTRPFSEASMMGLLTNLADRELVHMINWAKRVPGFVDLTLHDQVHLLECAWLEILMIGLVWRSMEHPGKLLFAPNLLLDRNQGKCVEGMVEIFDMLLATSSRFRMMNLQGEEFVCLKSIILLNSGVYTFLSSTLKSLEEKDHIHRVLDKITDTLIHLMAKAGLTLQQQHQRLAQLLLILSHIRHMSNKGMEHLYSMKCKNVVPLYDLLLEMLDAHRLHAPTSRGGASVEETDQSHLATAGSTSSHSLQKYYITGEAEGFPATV
Kind of experiment: Displacement of fluorescein-labeled estradiol from human recombinant ERalpha by fluorescence polarization assay. For orientation: In fluorescence polarisation assays a small probe gives low polarisation when free and higher when bound to something large.

Experiment [8] in a line: Selectivity for ERalpha over ERbeta.
The nature of experiment [9]: Selectivity for ERbeta over ERalpha.
In experiment [10] the target is T1, Estrogen receptor beta. Kind of experiment: Displacement of fluorescein-labeled estradiol from human recombinant ERbeta at 5 uM by fluorescence polarization assay.
Experiment [11] has as its target T3, Estrogen receptor (Homo sapiens) (UniProt P03372).
T3 sequence (whole entry): T2 sequence (P03372 whole entry)
The experiment can be described thus: Displacement of fluorescein-labeled estradiol from human recombinant ERalpha at 0.2 uM by fluorescence polarization assay.

Experiment [12] concerns the target T1, Estrogen receptor beta. Kind of experiment: Displacement of fluorescein-labeled estradiol from human recombinant ERbeta at 0.2 uM by fluorescence polarization assay.
Experiment [13] concerns the target T3, Estrogen receptor (Homo sapiens). Kind of experiment: Displacement of fluorescein-labeled estradiol from human recombinant ERalpha at 5 uM by fluorescence polarization assay.
In experiment [14] the target is T1, Estrogen receptor beta. Kind of experiment: Displacement of fluorescein-labeled estradiol from human recombinant ERbeta at 1 uM by fluorescence polarization assay.
Experiment [15] concerns the target T3, Estrogen receptor (Homo sapiens). Kind of experiment: Displacement of fluorescein-labeled estradiol from human recombinant ERalpha at 1 uM by fluorescence polarization assay.

`CCCC[C@@H]1C[C@H]1[C@@H](N)c1ccc(-c2ccc(O)cc2)cc1F.Cl` (relative stereo): the outcome with MDA-MB-231 [1], in the experiment on MCF7 [4] and in the experiment on MCF7 [6] was Active. In addition, the GI50 in the experiment on MCF7 [2] turned out to be 51.7 µM; with MCF7 [5] it was 1.2 µM. In the experiment with MDA-MB-231 [3], the “growth inhibition (GI)” value is “inactive”. Moreover, the IC50 at Estrogen receptor beta [7] is 15 µM; at Estrogen receptor, “Not Active”.

In [8], `CCCc1c(-c2ccc(O)cc2)nn(-c2ccc(O)cc2)c1-c1ccc(O)cc1` had a fold change (FC) of 410.

In turn, `O/N=C/c1ccc(-c2ccc(O)cc2)cc1F` gave a fold change (FC) in experiment [9] of 11. The IC50 at Estrogen receptor beta [7] stood at 0.0323 µM; on Estrogen receptor (read-out: IC50), 0.795 µM.

On to `CCCC[C@@H]1C[C@H]1[C@@H](NC(=O)c1ccccc1)c1ccc(-c2ccc(O)cc2)cc1F` (relative stereo), for which the result in the experiment on MDA-MB-231 [1], in the experiment on MCF7 [4] and with MCF7 [6] was Active. Also, the “growth inhibition (GI)” value with MDA-MB-231 [3] was “inactive”. In the experiment with MCF7 [5], the concentration for 50% growth inhibition (GI50) came out at 4.1 µM. In addition, the half-maximal inhibitory concentration (IC50) is 2.05 µM at Estrogen receptor beta [7] and above 100 µM at Estrogen receptor (read-out: IC50).

Regarding `CCC/C=C(\CCC)[C@@H](NC(=O)CCc1ccccc1)c1ccc(C(F)(F)F)cc1`, the Activity on Estrogen receptor beta [10] stood at 17%; in experiment [11], 56%; on Estrogen receptor beta [12], 8%; in experiment [13], 67%; on Estrogen receptor beta [14], 13%; in [15] it was 31%.

With `CCC/C=C(\CCC)[C@@H](NC(=O)c1ccc(C(F)(F)F)cc1)c1ccc(C(F)(F)F)cc1`, the Activity on Estrogen receptor beta [10] is 5%; in [11] it was -7%; on Estrogen receptor beta [12], 10%; in experiment [13] it was 61%; at Estrogen receptor beta [14], 5%; in experiment [15], 32%.

Take `CCC/C=C(\CCC)[C@@H](NC(=O)c1cccs1)c1ccc(C(=O)OC)cc1`: the Activity on Estrogen receptor beta [10] was 31%; in [11], 48%; on Estrogen receptor beta [12] it was 5%; in experiment [13] it was 86%; at Estrogen receptor beta [14], 13%; in experiment [15], 73%.

For the compound `CCC/C=C(\CCC)[C@@H](NC(=O)c1ccc(C(=O)OC)cc1)c1ccc(C(=O)OC)cc1`, the Activity on Estrogen receptor beta [10] was 8%; in experiment [11], -14%; at Estrogen receptor beta [12], -13%; in [13], 38%; at Estrogen receptor beta [14] it was -3%; in [15], 24%.

Regarding `CCC/C=C(\CCC)[C@@H](NS(=O)(=O)c1ccc(C(F)(F)F)cc1)c1ccc(-c2ccccc2)cc1`, the Activity at Estrogen receptor beta [10] came to 7%; in experiment [11], 72%; at Estrogen receptor beta [12], 7%; in experiment [13], 46%; on Estrogen receptor beta [14] it was 8%; in experiment [15], 14%.

In the case of `CCC/C=C(\CCC)[C@@H](NP(=O)(c1ccccc1)c1ccccc1)c1ccc(-c2ccccc2)cc1`, the Activity was -25% at Estrogen receptor beta [10]; 46% in [11]; 19% at Estrogen receptor beta [12]; -77% in experiment [13]; -10% on Estrogen receptor beta [14]; 11% in experiment [15].

`CCCC[C@@H]1C[C@H]1[C@@H](NC(=O)Cc1ccccc1)c1ccc(-c2ccccc2)cc1`: the Activity at Estrogen receptor beta [10] is 14%; in experiment [11] it was 47%; on Estrogen receptor beta [12], 2%; in experiment [13] it was 28%; at Estrogen receptor beta [14], 8%; in [15], 33%.

As to `CCC/C=C(\CCC)[C@@H](NC(=O)c1cccs1)c1ccc(C(F)(F)F)cc1`, the Activity is 19% at Estrogen receptor beta [10]; 43% in experiment [11]; 9% at Estrogen receptor beta [12]; 73% in experiment [13]; 12% at Estrogen receptor beta [14]; 31% in experiment [15].

Turning to `CCC/C=C(\CCC)[C@@H](NS(=O)(=O)c1cccc2cccnc12)c1ccc(-c2ccccc2)cc1`, the Activity stood at 13% at Estrogen receptor beta [10]; 56% in experiment [11]; 14% at Estrogen receptor beta [12]; 67% in experiment [13]; 11% at Estrogen receptor beta [14]; 28% in experiment [15].

`CCC/C=C(\CCC)[C@@H](NC(=O)c1ccco1)c1ccc(C(=O)OC)cc1`: the Activity at Estrogen receptor beta [10] was 15%; in experiment [11] it was 36%; on Estrogen receptor beta [12], -4%; in [13] it was 76%; at Estrogen receptor beta [14], -4%; in experiment [15] it was 58%.

In the case of `CCC/C=C(\CCC)[C@@H](NC(=O)Cc1ccccc1)c1ccc(C(=O)OC)cc1`, the Activity was 13% on Estrogen receptor beta [10]; 3% in experiment [11]; -11% at Estrogen receptor beta [12]; 48% in experiment [13]; -2% on Estrogen receptor beta [14]; 22% in [15].

`C=C(CCCC)[C@@H](NC(=O)c1ccco1)c1ccccc1`: the Activity is 6% at Estrogen receptor beta [10]; -111% in experiment [11]; -3% on Estrogen receptor beta [12]; 41% in experiment [13]; -2% at Estrogen receptor beta [14]; 29% in experiment [15].

With `CCC/C=C(\CCC)[C@@H](NS(=O)(=O)c1ccc(C(F)(F)F)cc1)c1ccccc1`, the Activity on Estrogen receptor beta [10] is 30%; in experiment [11] it was 47%; at Estrogen receptor beta [12], -1%; in experiment [13], 90%; at Estrogen receptor beta [14], 10%; in [15] it was 74%.

With `CCCC[C@@H]1C[C@H]1[C@@H](NC(=O)c1cccs1)c1ccc(-c2ccccc2)cc1`, the Activity at Estrogen receptor beta [10] is 5%; in experiment [11], 58%; at Estrogen receptor beta [12], -1%; in experiment [13] it was 37%; on Estrogen receptor beta [14], 8%; in experiment [15], 54%.

In the case of `CCC/C=C(\CCC)[C@@H](NC(=O)C(C)(C)C)c1ccc(C(=O)OC)cc1`, the Activity at Estrogen receptor beta [10] was 10%; in experiment [11], 27%; at Estrogen receptor beta [12] it was 1%; in experiment [13] it was 63%; at Estrogen receptor beta [14], -4%; in [15], 42%.

On to `O=C(c1ccc(OCCN2CCCCC2)cc1)c1c(-c2ccc(O)cc2)sc2cc(O)ccc12`, for which the result with MDA-MB-231 [1], with MCF7 [4] and in the experiment on MCF7 [6] was Active. Moreover, the “growth inhibition (GI)” value in the experiment on MDA-MB-231 [3] was “inactive”.

For `CCC/C=C(\CCC)[C@@H](NS(=O)(=O)c1ccccc1Cl)c1ccc(C(=O)OC)cc1`, the Activity stood at 40% at Estrogen receptor beta [10]; 61% in experiment [11]; 15% on Estrogen receptor beta [12]; 98% in experiment [13]; 32% on Estrogen receptor beta [14]; 92% in experiment [15].

On to `CCCC[C@@H]1C[C@H]1[C@@H](NC(=O)c1ccccc1)c1ccc(C(=O)OC)cc1`, for which the Activity on Estrogen receptor beta [10] is 6%; in experiment [11] it was 54%; at Estrogen receptor beta [12], -3%; in [13], 75%; on Estrogen receptor beta [14], -2%; in experiment [15], 54%.

On to `C=C(CCCC)[C@@H](NC(=O)c1ccccc1)c1ccccc1`, for which the Activity at Estrogen receptor beta [10] came to 9%; in experiment [11], 58%; at Estrogen receptor beta [12], 2%; in experiment [13], 67%; at Estrogen receptor beta [14], 3%; in experiment [15], 70%.

Consider `Cc1cc(-c2ccc(O)c(F)c2)ccc1/C=N/O`, for which the fold change (FC) in [9] was found to be 43.

As usually defined, the GI50 is the concentration at which growth is held to half of that of the control. A high value points to less potent growth inhibition. Usually IC50 stands for the concentration at which inhibition is half-maximal.
